Assay results published in ChEMBL document CHEMBL4257511, “Effect of N-1 arylation of monastrol on kinesin Eg5 inhibition in glioma cell lines” (Medchemcomm, 2018).
Activity calls are given as the source filed them. The rule behind the calls is not given here.

Columns and labels:
[1] = test system: U138-MG; assay: Antiproliferative activity against human U138MG cells assessed as reduction in cell viability at 100 uM after 24 hrs by MTS assay relative to control; type: functional
Outline: (§1)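 Glioma cells grown in DMEM with penicillin/streptomycin and FBS (15% or 5%, by line), 37 °C, 5% CO2; seeded and grown to semi-confluence, then exposed 24 h to 5, 10, 25, 50 and 100 μM. MTS reagent added for 2 h; absorbance at 490 nm. Viability expressed as percent of untreated control (100%); means ± SD of three independent experiments.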

[2] = test system: C6; assay: Antiproliferative activity against rat C6 cells assessed as reduction in cell viability at 100 uM after 24 hrs by MTS assay relative to control; type: functional; outline: as §1
[3] = test system: U138-MG; assay: Antiproliferative activity against human U138MG cells after 24 hrs by MTS assay; type: functional, cell-based; outline: as §1
[4] = test system: C6; assay: Antiproliferative activity against rat C6 cells after 24 hrs by MTS assay; type: functional, cell-based; details: C6, 24 h; outline: as §1
[5] = test system: C6; assay: Cell cycle arrest in rat C6 cells assessed as accumulation at G2/M phase at 100 uM after 24 hrs by propidium iodide staining based flow cytometry; type: functional
Outline: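 Cells grown to semi-confluence, treated 24 h (U138: 150 or 200 μM; C6: 50 or 100 μM), washed twice in PBS pH 7.4, harvested and resuspended at 10^6 cells/ml in Tris-HCl pH 7.6, 3.5 mM trisodium citrate, 0.1% NP40, 100 μg/mL RNase, 50 μg/mL PI. After 15 min, sub-G1, G0/G1, S and G2/M fractions read by flow cytometry.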

[6] = test system: U138-MG; assay: Induction of apoptosis in human U138MG cells at 200 uM after 48 hrs by Annexin V/propidium iodide staining based flow cytometry; type: functional, cell-based
Outline: (§2)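 After 48 h exposure (U138: 150 or 200 μM; C6: 50 or 100 μM), cells washed twice in cold PBS pH 7.4 and counted. 10^5 cells stained with FITC-annexin V and PI in binding buffer, 15 min at room temperature in the dark, then read by two-colour flow cytometry. Early apoptotic annexin+/PI−, late apoptotic annexin+/PI+, necrotic annexin−/PI+.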

[7] = test system: U138-MG; assay: Induction of necrosis in human U138MG cells at 200 uM after 48 hrs by Annexin V/propidium iodide staining based flow cytometry; type: functional, cell-based; outline: as §2
[8] = test system: C6; assay: Induction of apoptosis in rat C6 cells at 100 uM after 48 hrs by Annexin V/propidium iodide staining based flow cytometry; type: functional, cell-based; outline: as §2
[9] = molecular target: T1, Kinesin family member 11 (Rattus norvegicus) (UniProt F1MAB8); assay: Inhibition of EG5 in rat C6 cells assessed as monopolar spindle formation at 100 uM after 24 hrs by Hoechst staining based immunofluorescence microscopic method; type: cell-based
T1 sequence (whole entry): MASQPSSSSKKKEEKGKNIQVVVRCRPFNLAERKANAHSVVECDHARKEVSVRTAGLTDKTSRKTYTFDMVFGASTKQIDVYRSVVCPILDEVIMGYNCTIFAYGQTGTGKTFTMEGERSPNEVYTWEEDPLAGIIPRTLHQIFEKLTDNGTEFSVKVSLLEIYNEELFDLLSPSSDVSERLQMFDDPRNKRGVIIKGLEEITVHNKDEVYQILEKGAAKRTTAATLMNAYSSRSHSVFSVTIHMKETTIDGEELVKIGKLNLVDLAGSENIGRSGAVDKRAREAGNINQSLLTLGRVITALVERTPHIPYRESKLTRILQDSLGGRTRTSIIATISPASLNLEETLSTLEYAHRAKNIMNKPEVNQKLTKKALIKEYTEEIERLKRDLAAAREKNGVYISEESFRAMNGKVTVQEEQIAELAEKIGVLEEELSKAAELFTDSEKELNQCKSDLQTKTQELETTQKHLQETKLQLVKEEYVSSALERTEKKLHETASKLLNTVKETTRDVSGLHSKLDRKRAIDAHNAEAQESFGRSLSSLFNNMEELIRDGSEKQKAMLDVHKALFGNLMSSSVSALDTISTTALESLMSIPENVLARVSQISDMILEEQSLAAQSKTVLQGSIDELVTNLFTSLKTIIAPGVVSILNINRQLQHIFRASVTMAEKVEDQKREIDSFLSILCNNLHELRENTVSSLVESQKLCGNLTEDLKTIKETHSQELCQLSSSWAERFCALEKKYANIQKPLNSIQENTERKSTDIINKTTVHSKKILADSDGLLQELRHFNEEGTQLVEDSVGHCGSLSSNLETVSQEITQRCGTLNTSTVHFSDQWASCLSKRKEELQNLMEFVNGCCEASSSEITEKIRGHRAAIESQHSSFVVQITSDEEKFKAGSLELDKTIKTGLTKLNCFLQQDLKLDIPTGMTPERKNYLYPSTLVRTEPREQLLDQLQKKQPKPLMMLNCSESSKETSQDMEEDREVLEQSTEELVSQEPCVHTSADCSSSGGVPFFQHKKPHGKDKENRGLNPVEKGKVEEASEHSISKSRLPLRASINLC
Outline: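 Glioma cells allowed to adhere 48 h, then treated 24 h (U138: 150 or 200 μM; C6: 50 or 100 μM). Fixed cells probed with rabbit anti-α-tubulin for 90 min, then FITC goat anti-rabbit for 1 h, with Hoechst nuclear counterstain. Monopolar spindles scored by confocal microscopy at 600×.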

[10] = Toxicity in Caenorhabditis elegans N2 L1 larva assessed as mortality incubated for 30 mins on rotator and measured after 24 hrs; type: organism-based; details: in vivo
Outline: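 Wild-type N2 worms kept on NGM plates seeded with E. coli OP50 at 20 °C and synchronized to L1 by bleaching. L1 larvae (2.500 worms per dose) exposed acutely to five doses from 6.25 to 200 mM, 20 °C, 30 min with constant rotation. Washed three times in M9, plated on OP50-seeded NGM, survivors counted at 24 h. LC50 derived from dose–response curves.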

[11] = molecular target: T2, Kinesin-like protein KIF11 (Homo sapiens) (UniProt P52732); details: 200 uM
T2 sequence (whole entry): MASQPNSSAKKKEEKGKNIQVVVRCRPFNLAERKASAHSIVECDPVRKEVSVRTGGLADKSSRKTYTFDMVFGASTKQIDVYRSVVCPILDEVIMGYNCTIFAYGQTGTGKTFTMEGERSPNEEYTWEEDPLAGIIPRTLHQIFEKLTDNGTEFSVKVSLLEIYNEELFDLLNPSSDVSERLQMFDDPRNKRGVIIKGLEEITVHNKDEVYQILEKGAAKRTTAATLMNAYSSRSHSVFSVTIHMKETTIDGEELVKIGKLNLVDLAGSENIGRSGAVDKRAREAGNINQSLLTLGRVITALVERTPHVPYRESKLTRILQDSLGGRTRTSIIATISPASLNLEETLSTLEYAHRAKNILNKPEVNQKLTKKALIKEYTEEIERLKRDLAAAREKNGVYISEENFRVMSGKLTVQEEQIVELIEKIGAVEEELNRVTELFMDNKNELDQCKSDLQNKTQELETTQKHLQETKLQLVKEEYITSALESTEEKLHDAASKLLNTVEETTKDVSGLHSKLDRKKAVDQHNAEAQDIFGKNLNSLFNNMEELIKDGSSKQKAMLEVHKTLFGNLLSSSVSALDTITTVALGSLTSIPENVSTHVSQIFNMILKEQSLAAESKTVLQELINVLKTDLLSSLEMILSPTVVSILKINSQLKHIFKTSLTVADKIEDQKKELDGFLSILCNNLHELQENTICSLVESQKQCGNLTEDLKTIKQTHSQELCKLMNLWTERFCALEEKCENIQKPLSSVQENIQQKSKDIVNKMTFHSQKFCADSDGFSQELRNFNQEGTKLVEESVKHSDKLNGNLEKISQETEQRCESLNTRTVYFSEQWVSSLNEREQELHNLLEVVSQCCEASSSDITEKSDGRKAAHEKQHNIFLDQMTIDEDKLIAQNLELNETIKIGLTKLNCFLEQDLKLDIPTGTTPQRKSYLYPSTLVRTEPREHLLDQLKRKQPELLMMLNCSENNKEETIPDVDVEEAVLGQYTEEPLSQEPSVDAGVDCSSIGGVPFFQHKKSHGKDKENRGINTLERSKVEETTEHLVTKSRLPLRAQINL

[12] = test system: C6 (Rattus norvegicus); assay: Cell cycle arrest in rat C6 cells assessed as accumulation at G2/M phase at 100 uM after 24 hrs by propidium iodide staining based flow cytometry relative to control

CCOC(=O)C1=C(C)NC(=S)NC1c1cccc(O)c1 (configuration not stated) [MONASTROL]
Activity [1]: 20.8%
Activity [2]: Active
IC50 [3]: > 0.2 mM
IC50 [4]: > 0.2 mM
Activity [5]: Active
Activity [6]: Active
Activity [7]: Active
Activity [8]: Active
inhibition [9]: Active
LC50 at 24 h [10]: 80.1 mM
inhibition [11]: Active
Activity [12]: 27.4%
